Activity calls are given as the source filed them. No cut-off for these calls is given here.
Assays:
[1] = molecular target: T1, Thioredoxin reductase 1, cytoplasmic (Rattus norvegicus, UniProt O89049); assay: Inhibition of NADPH-reduced recombinant rat TrxR1 expressed in Escherichia coli harboring gor mutant assessed as suppression of DTNB reduction pretreated for 1 hr followed by DTNB addition measured every 5 mins for 1 hr
Method in brief: (§1)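 Rat recombinant TrxR-1 (5.6 nM), prereduced, with DTNB (2 mM) and compound 0–5000 nM. Compound was either preincubated 1 h with enzyme before substrate or added at the same time as DTNB. Read-out was initial rates of DTNB reduction relative to no-compound control, giving IC50 (± error).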

[2] = Drug metabolism assessed as selenocysteine reactivity at 20 uM incubated for 1 hr measured every 5 mins for 1 hr by sel-green probe based fluorescence assay; type: physicochemical
Method in brief: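 Reduced L-selenocysteine (20 μM) reacted with Sel-green probe (20 μM) with test compound at 20 μM; DMSO-only control.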

[3] = molecular target: T1, Thioredoxin reductase 1, cytoplasmic; assay: (§2) Inhibition of NADPH-reduced recombinant rat TrxR1 expressed in Escherichia coli harboring gor mutant assessed as suppression of insulin reduction using Trx as substrate pretreated for 30 mins followed by Trx addition for 30 mins and subsequent eosin-labelled bovine insulin addition measured every 5 mins for 1 hr by fluorescence assay
[4] = molecular target: T2, Thioredoxin reductase 1, cytoplasmic (Rattus norvegicus) (UniProt O89049); assay: as §2
T2 sequence (whole entry): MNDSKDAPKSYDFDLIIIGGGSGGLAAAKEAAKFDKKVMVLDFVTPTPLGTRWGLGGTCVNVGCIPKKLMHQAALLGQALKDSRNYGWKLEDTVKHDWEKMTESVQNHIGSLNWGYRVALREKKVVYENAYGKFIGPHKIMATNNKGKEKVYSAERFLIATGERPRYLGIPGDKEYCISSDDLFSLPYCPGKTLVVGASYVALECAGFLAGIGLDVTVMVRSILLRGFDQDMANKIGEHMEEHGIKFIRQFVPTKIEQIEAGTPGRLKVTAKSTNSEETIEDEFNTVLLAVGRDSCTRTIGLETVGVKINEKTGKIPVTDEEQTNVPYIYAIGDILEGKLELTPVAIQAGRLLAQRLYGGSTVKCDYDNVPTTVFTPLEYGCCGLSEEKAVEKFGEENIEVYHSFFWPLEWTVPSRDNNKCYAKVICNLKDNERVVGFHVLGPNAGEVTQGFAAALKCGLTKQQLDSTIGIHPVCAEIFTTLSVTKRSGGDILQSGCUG

[5] = molecular target: T2, Thioredoxin reductase 1, cytoplasmic (Rattus norvegicus); assay: Irreversible inhibition of NADPH-reduced recombinant rat TrxR1 expressed in Escherichia coli harboring gor mutant assessed as suppression of DTNB reduction at 2 uM pretreated for 1 hr followed by NADPH addition for 30 mins and subsequent DTNB addition measured every 5 mins for 1 hr
[6] = molecular target: T2, Thioredoxin reductase 1, cytoplasmic (Rattus norvegicus); assay: Inhibition of NADPH-reduced recombinant rat TrxR1 expressed in Escherichia coli harboring gor mutant assessed as suppression of DTNB reduction at 5 uM pretreated for 1 hr followed by DTNB addition measured every 5 mins for 1 hr; method in brief: as §1
[7] = molecular target: T2, Thioredoxin reductase 1, cytoplasmic (Rattus norvegicus); assay: Inhibition of NADPH-reduced recombinant rat TrxR1 expressed in Escherichia coli harboring gor mutant assessed as suppression of DTNB reduction at 5 uM incubated for 1 hr in presence of DTNB measured every 5 mins for 1 hr; method in brief: as §1
[8] = molecular target: T2, Thioredoxin reductase 1, cytoplasmic (Rattus norvegicus); assay: Time-dependent inhibition of NADPH-reduced recombinant rat TrxR1 expressed in Escherichia coli harboring gor mutant assessed as suppression of DTNB reduction at 1 uM measured every 5 mins for 1 hr
[9] = molecular target: T1, Thioredoxin reductase 1, cytoplasmic; assay: Inhibition of NADPH-reduced recombinant rat TrxR1 expressed in Escherichia coli harboring gor mutant assessed as suppression of DTNB reduction incubated for 1 hr in presence of DTNB measured every 5 mins for 1 hr; method in brief: as §1
[10] = molecular target: T2, Thioredoxin reductase 1, cytoplasmic (Rattus norvegicus); assay: Induction of recombinant rat TrxR1 NADPH oxidase activity expressed in Escherichia coli harboring gor mutant assessed as superoxide generation by measuring cytochrome C reduction at 62.5 uM measured in presence of SOD
Method in brief: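 TrxR-1 (100 nM) incubated with compound (62.5 μM), with and without SOD (6 units/well); reduction of cytochrome C (100 μM) followed over time; DMSO-only control.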

[11] = molecular target: T2, Thioredoxin reductase 1, cytoplasmic (Rattus norvegicus); assay: Inhibition of oxidized recombinant rat TrxR1 expressed in Escherichia coli harboring gor mutant assessed as suppression of DTNB reduction at 2 uM pretreated for 30 mins followed by NADPH addition for 30 mins and subsequent DTNB addition measured every 5 mins for 1 hr

IC50 [1] [nM] | Drug metabolism [2] | IC50 [3] [nM] | inhibition [4] | inhibition [5] | inhibition [6] | inhibition [7] | TDI [8] | IC50 [9] [nM] | Activity [10] | inhibition [11] | Compound
272 | Metabolite_Detected | 572 | Dose-dependent effect | Active | Active | Active | Active | 1590 | inactive | inactive | CCCC[C@@H](C)/C=C(C)/C=C(\C)C(=O)NC1=C[C@@](O)(/C=C/C=C/C=C/C(=O)NC2=C(O)CCC2=O)[C@@H]2O[C@@H]2C1=O [MANUMYCIN A]
 | Metabolite_Notdetected |  |  |  |  |  |  |  |  |  | CCCCC(C)/C=C(C)/C=C(\C)C(=O)Nc1cc(/C=C/C=C/C=C/C(=O)NC2=C(O)CCC2=O)c(O)cc1O (configuration not stated)

Reference: ChEMBL document CHEMBL4251733, “Manumycin A Is a Potent Inhibitor of Mammalian Thioredoxin Reductase-1 (TrxR-1)” (ACS Med Chem Lett, 2018)
